Experimental data: ChEMBL document CHEMBL1158546, “Discovery of novel and potent leukotriene B4 receptor antagonists. Part 1” (J Med Chem, 2010); call rule not given here
Converted amounts (≈) assume the structure as drawn. Values belong to the compound of their own block, whether it stands above or below them.

What was measured:
Neutrophil = assay: Inhibition of LTB4-stimulated human neutrophils migration after 30 mins by using CyQuant GR fluorescent dye; format: functional, cell-based
In short: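 Human blood neutrophils (95-97% pure, isolated over Lympholyte-poly) at 5 × 10^6 cells/mL were preincubated with compound (3 × 10^-12 to 1 × 10^-6 M final) for 30 min at 37 C. Migration toward 100 ng/mL LTB4 across a polycarbonate membrane ran 90 min at 37 C. Migrated cells were lysed with CyQuant GR and read at 480/520 nm. IC50 was taken from a sigmoidal fit of % inhibition.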

[1] = molecular target: T1, Leukotriene B4 receptor 1 (Homo sapiens, UniProt Q15722); assay: Antagonist activity at BLT1 receptor expressed in human HL60 cells assessed as inhibition of LTB4-stimulated calcium flux after 30 mins; format: functional, cell-based, HL-60
In short: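 HL-60 cells grown in RPMI-1640 with 20% FBS were plated at 2.0 × 10^5 cells/ml with 1 μM retinoic acid. They were dye-loaded in HBSS/20 mM HEPES/5 mM probenecid (0.05% BSA in the replacement buffer) for 1 h at 37 C. Compound (5 × 10^-11 to 3 × 10^-6 M final) was added for 30 min at room temperature, then 0.5 μM LTB4. Fluorescence was read every 1.5 s for 100 s and peak increase scored as % inhibition versus DMSO control.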

Cytochrome P450 2C19 = Cytochrome P450 2C19 (Homo sapiens, UniProt P33261); assay: Inhibition of CYP2C19 fluorescence method; format: ADME
In short: (§1)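 Cytochrome P450 high-throughput panel (1A2, 2D6, 2C9, 2C19, 3A4) using fluorogenic substrates; IC50 reported.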

[2] = Tmax in Sprague-Dawley rat at 10 mg/kg, po; format: ADME, organism-based; set-up: dose 10 mg/kg, route oral; conditions: in vivo
In short: (§2)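 Rat single-dose PK, n = 3, with oral dosing at 10 mg/kg and intravenous dosing at 2.5 or 5 mg/kg.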

[3] = molecular target: T2, Leukotriene B4 receptor 2 (Homo sapiens, UniProt Q9NPC1); assay: Antagonist activity at FLAG-tagged human BLT2 receptor expressed in HEK293 cells assessed as inhibition of LTB4-stimulated calcium mobilization preincubated for 10 mins before LTB4 challenge; format: functional, cell-based
T2 sequence (Q9NPC1 whole entry): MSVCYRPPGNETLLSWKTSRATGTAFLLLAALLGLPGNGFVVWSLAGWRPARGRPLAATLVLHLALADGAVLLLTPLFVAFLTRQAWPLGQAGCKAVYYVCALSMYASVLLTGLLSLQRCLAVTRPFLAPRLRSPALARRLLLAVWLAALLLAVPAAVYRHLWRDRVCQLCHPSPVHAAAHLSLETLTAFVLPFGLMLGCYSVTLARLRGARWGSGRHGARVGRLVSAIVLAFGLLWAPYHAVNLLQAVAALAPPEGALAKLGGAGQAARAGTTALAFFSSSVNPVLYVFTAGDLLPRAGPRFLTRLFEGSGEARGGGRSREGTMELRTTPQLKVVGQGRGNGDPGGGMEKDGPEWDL

[4] = Solubility of compound in small intestinal contents in the fasted state at pH 6.5; format: ADME
In short: (§3)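 Solubility measured in simulated intestinal fluid at pH 5.0 (fed) or pH 6.5 (fasted), reported in μg/mL.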

[5] = Volume of distribution at steady state in Sprague-Dawley rat at 5 mg/kg, iv; format: ADME, organism-based; set-up: dose 5 mg/kg, route intravenous; conditions: in vivo, read-out: Vdss; in short: as §2
[6] = Half life in Sprague-Dawley rat at 5 mg/kg, iv; format: ADME, organism-based; set-up: dose 5 mg/kg, route intravenous; conditions: in vivo; in short: as §2
[7] = Half life in Sprague-Dawley rat at 10 mg/kg, po; format: ADME, organism-based; set-up: dose 10 mg/kg, route oral; conditions: in vivo; in short: as §2
[8] = Lipophilicity, log D of compound at pH 7.4; conditions: buffer
[9] = Solubility of compound in small intestinal contents in the fed state at pH 5; format: ADME; in short: as §3
[10] = Cmax in Sprague-Dawley rat at 10 mg/kg, po; format: ADME, organism-based; set-up: dose 10 mg/kg, route oral; conditions: in vivo; in short: as §2
[11] = Clearance in Sprague-Dawley rat at 5 mg/kg, iv; format: ADME, organism-based; set-up: dose 5 mg/kg, route intravenous; conditions: in vivo; in short: as §2
Cytochrome P450 2C9 [12] = molecular target: T3, Cytochrome P450 2C9 (Homo sapiens, UniProt P11712); assay: Inhibition of CYP2C9 fluorescence method; format: ADME
Cytochrome P450 1A2 = molecular target: T4, Cytochrome P450 1A2 (Homo sapiens, UniProt P05177); assay: Inhibition of CYP1A2 by fluorescence method; format: ADME; in short: as §1
T4 sequence (P05177 whole entry): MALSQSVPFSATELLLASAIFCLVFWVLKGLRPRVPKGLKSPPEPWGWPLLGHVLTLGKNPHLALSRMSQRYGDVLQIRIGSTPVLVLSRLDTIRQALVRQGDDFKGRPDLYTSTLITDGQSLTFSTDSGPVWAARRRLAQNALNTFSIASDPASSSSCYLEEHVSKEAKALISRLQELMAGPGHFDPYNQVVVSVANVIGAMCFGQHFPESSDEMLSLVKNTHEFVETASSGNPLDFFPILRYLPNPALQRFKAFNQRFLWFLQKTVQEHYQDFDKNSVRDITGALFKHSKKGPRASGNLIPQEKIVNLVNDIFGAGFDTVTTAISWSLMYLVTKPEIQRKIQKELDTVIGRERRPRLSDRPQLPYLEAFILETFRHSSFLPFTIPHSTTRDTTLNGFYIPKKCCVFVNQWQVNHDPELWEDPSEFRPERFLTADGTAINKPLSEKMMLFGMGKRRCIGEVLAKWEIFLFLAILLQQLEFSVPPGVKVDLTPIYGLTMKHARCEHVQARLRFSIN

Cytochrome P450 2C9 [13] = molecular target: T3, Cytochrome P450 2C9; assay: Inhibition of CYP2C9 by LC/MS method; format: ADME
[14] = Oral bioavailability in Sprague-Dawley rat at 10 mg/kg, po; format: ADME, organism-based; conditions: in vivo; in short: as §2
[15] = molecular target: Voltage-gated inwardly rectifying potassium channel KCNH2 (Homo sapiens, UniProt Q12809); assay: Inhibition of human ERG expressed in CHO cells at 3 uM assessed as reduction of current amplitude
[16] = molecular target: T1, Leukotriene B4 receptor 1; assay: Antagonist activity at FLAG-tagged human BLT1 receptor expressed in HEK293 cells assessed as inhibition of LTB4-stimulated calcium mobilization preincubated for 10 mins before LTB4 challenge; format: functional, cell-based
Cytochrome P450 3A4 = Cytochrome P450 3A4 (Homo sapiens, UniProt P08684); assay: Inhibition of CYP3A4 fluorescence method; format: ADME
In short: (§4)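 High-throughput CYP panel covering 1A2, 2D6, 2C9, 2C19 and 3A4, using fluorogenic substrates. IC50 was determined in μM.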

Cytochrome P450 2D6 = Cytochrome P450 2D6 (Homo sapiens, UniProt P10635); assay: Inhibition of CYP2D6 fluorescence method; format: ADME; in short: as §4
[17] = Homo sapiens, Neutrophil, 0.5 h, read-out: IC50

T1 sequence (Q15722 whole entry): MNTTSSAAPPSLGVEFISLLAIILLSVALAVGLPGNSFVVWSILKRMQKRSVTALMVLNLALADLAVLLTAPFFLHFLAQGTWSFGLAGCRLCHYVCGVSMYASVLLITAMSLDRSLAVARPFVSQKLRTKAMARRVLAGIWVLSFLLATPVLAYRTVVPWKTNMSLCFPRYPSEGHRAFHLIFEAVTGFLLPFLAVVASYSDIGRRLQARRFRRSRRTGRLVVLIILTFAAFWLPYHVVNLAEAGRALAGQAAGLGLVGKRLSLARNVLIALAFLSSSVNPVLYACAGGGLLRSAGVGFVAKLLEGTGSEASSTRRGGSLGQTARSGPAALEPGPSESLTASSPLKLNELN
T3 sequence (P11712 whole entry): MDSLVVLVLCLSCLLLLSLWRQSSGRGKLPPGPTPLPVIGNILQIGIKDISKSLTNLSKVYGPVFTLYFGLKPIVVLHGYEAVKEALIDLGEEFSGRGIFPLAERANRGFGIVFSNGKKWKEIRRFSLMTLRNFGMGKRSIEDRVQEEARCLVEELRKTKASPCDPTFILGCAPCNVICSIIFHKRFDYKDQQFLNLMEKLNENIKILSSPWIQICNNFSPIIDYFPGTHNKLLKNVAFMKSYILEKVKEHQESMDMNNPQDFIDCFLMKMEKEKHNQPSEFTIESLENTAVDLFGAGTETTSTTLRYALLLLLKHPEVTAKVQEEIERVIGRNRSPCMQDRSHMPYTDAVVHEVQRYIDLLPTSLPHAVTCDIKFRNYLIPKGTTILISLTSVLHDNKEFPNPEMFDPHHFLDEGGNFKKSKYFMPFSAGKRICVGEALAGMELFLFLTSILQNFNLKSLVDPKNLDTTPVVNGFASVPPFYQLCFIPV
Sequence of Voltage-gated inwardly rectifying potassium channel KCNH2 (Q12809 whole entry): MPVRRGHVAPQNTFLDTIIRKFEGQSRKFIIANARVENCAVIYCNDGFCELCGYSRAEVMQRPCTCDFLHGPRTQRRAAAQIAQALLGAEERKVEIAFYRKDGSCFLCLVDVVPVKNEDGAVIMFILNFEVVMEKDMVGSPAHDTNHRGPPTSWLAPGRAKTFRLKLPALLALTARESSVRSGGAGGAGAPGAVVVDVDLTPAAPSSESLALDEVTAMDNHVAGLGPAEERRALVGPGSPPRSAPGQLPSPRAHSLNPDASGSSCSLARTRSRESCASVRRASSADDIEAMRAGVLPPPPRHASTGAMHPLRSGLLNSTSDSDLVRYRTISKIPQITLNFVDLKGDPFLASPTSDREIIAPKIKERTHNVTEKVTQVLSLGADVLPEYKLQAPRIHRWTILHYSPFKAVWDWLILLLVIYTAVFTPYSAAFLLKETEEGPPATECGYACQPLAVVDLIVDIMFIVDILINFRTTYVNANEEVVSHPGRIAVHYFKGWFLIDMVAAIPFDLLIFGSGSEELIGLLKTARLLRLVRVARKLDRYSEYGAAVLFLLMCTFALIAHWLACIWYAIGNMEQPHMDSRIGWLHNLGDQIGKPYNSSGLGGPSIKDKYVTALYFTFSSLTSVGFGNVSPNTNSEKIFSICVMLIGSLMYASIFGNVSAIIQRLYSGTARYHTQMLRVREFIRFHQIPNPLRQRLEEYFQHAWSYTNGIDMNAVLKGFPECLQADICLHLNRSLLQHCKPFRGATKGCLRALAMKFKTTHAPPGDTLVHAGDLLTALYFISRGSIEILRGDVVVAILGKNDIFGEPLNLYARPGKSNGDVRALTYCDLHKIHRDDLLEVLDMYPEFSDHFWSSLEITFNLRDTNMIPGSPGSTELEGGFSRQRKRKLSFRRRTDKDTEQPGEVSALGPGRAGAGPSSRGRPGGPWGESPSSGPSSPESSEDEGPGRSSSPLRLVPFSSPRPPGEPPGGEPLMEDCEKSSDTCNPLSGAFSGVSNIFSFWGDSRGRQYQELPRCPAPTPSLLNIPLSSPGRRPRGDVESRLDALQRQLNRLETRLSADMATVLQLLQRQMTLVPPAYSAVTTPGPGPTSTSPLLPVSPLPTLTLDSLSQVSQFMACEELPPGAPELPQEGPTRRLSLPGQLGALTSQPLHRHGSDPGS
Sequence of Cytochrome P450 3A4 (P08684 whole entry): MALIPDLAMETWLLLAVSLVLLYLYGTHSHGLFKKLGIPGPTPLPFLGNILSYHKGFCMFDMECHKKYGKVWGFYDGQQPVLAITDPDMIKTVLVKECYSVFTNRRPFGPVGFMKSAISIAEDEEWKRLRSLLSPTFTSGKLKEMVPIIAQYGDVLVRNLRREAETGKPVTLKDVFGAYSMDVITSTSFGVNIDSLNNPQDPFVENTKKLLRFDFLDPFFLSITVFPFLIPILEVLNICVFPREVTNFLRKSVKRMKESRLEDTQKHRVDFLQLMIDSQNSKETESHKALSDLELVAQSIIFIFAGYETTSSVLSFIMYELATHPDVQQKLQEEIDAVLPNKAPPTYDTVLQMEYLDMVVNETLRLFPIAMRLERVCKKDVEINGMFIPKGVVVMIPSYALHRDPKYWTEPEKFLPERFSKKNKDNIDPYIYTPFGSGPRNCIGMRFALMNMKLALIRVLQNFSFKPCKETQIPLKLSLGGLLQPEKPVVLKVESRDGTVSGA
Sequence of Cytochrome P450 2C19 (P33261 whole entry): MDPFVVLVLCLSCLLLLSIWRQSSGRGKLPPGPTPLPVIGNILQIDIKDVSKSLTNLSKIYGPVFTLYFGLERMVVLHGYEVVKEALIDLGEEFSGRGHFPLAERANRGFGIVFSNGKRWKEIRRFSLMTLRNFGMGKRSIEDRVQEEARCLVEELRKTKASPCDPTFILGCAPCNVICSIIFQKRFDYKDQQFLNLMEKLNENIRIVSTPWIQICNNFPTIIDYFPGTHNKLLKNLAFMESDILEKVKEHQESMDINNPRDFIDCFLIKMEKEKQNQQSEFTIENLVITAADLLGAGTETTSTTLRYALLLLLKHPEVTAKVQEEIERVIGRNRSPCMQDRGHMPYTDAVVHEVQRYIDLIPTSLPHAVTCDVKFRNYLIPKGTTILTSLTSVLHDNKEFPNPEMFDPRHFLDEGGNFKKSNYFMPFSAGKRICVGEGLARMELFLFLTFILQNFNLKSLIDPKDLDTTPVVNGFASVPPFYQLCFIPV
Sequence of Cytochrome P450 2D6 (P10635 whole entry): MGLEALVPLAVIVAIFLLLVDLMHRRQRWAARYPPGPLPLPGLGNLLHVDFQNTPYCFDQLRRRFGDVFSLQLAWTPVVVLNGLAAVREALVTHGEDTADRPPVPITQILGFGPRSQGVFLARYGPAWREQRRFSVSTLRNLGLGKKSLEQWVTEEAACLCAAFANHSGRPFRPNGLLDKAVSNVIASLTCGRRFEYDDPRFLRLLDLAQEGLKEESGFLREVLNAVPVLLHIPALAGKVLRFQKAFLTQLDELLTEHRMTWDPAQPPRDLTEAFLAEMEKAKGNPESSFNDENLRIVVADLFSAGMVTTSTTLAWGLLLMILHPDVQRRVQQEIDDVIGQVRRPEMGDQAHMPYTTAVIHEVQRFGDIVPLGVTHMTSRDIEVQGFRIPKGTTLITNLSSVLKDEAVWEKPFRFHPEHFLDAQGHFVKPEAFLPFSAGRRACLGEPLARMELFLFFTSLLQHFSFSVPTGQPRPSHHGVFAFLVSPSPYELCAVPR

SMILES: COc1ccc(-c2cc(OCCCCCCc3cccc(OCCCC(=O)O)c3CCC(=O)O)cc(-c3ccc4c(c3)OCO4)c2)cc1
IC50 ([1]; read-out: IC50): 3.27 nM

SMILES: O=C(O)CCCOc1cccc(CCCCCCOc2cc(-c3ccncc3)cc(-c3cccc(F)c3)c2)c1CCC(=O)O
IC50 (Neutrophil; [17]): 0.2 nM
IC50 ([1]; read-out: IC50): 0.18 nM

SMILES: O=C(O)CCCOc1cccc(CCCCCCOc2cc(-c3ccncc3)cc(-c3ccncc3)c2)c1CCC(=O)O
IC50 (Cytochrome P450 2C19): > 7500 nM
Tmax [2]: 5 h
IC50 [3]: 143 nM
solubility [4]: 22.7 µg/mL (≈ 39 µM)
Vd [5]: 1.55 L/kg
half-life [6]: 4.52 h
half-life [7]: 4.52 h
logD [8]: 1.78
solubility [9]: 61 µg/mL (≈ 105 µM)
Cmax [10]: 310 nM
clearance [11]: 28.1 mL/min/kg
IC50 (Cytochrome P450 2C9 [12]): 340 nM
IC50 (Cytochrome P450 1A2): > 7500 nM
IC50 ([1]; read-out: IC50): 0.07 nM
IC50 (Cytochrome P450 2C9 [13]): 900 nM
bioavailability [14]: 10%
INH [15]: Not Active
IC50 [16]: 71 nM
IC50 (Cytochrome P450 3A4): > 7500 nM
IC50 (Cytochrome P450 2D6): > 7500 nM

SMILES: O=C(O)CCCOc1cccc(CCCCCCOc2cc(-c3cccc(F)c3)cc(-c3ccc4[nH]ccc4c3)c2)c1CCC(=O)O
IC50 ([1]; read-out: IC50): 14 nM

SMILES: O=C(O)CCCOc1cccc(CCCCCCOc2cc(-c3ccsc3)cc(-c3ccsc3)c2)c1CCC(=O)O
IC50 ([1]; read-out: IC50): 0.58 nM

Continued, values first:

IC50 (Neutrophil; [17]): 0.7 nM
IC50 ([1]; read-out: IC50): 0.58 nM
SMILES: O=C(O)CCCOc1cccc(CCCCCCOc2cc(-c3ccccc3)cc(-c3ccc4c(c3)OCO4)c2)c1CCC(=O)O

IC50 ([1]; read-out: IC50): 31.1 nM
SMILES: COc1ccc(-c2cc(OCCCCCCc3cccc(OCCCC(=O)O)c3CCC(=O)O)cc(-c3ccc(OC)cc3)c2)cc1

IC50 (Neutrophil; [17]): 0.2 nM
IC50 ([1]; read-out: IC50): 0.38 nM
SMILES: O=C(O)CCCOc1cccc(CCCCCCOc2cc(-c3cncnc3)cc(-c3ccc4c(c3)OCO4)c2)c1CCC(=O)O

IC50 ([1]; read-out: IC50): 5.35 nM
SMILES: O=C(O)CCCOc1cccc(CCCCCCOc2cc(-c3cncnc3)cc(-c3cncnc3)c2)c1CCC(=O)O

IC50 (Neutrophil; [17]): 0.1 nM
IC50 ([1]; read-out: IC50): 0.22 nM
SMILES: O=C(O)CCCOc1cccc(CCCCCCOc2cc(-c3ccncc3)cc(-c3ccc4c(c3)OCO4)c2)c1CCC(=O)O

IC50 (Neutrophil; neutrophil): Not Active
IC50 ([1]; hl-60): Not Active
SMILES: CCc1cc(C(C)=O)c(O)cc1OCCCCCC(C)(C)c1nn[nH]n1 [LY-255283]
